# Assay outcomes as filed in PubChem BioAssay.
# APP transl inh: inhibitors of APP translation via 5'UTR reporter, primary screen, APP 5'UTR luciferase, SH-SY5Y cells; SH-SY5Y APP 5'UTR-luciferase reporter, luminescence; inhibition, % at 2 µM; 190,000 compounds, 0.82% hits;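 active means inhibition above a set limit, derived from the sample mean plus 3 SD, cut at about 45% in these data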
# TAG inh: inhibitors of triacylglycerol accumulation, primary screen, cell-based, uHTS, fluorescence, H9c2; H9c2 cells, Nile Red lipid (TAG) fluorescence; cells loaded with 200 µM oleic acid; inhibition, % at 12.5 µM; 230,000 compounds, 0.66% hits; AID 651582, 2012;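 active means pattern-corrected inhibition of lipid staining of at least 50% with the nuclear-stain viability signal not falling by more than 50%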;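 further: 0% = DMSO wells and 100% = triacsin C control wells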
# Jurkat NFkB inh: inhibitors of induced NF-kB luciferase reporter, primary screen, TCR NF-kB activation inhibitor project, cell-based, luminescence, uHTS. Jurkat, PMA/ionomycin-induced NF-kB luciferase reporter. inhibition, % at 4 µM. 330,000 compounds, 0.53% hits. AID 435003, 2010; in the data active means inhibition above about 50%
# 697 NFkB inh: inhibitors of PMA/ionomycin-induced NF-kB reporter, 697 cells, primary screen, B-cell NF-kB inhibitor project, cell-based, luminescence, uHTS. 697 B-cell NF-kB luciferase reporter, 16 h. inhibition, % at 4 µM. 330,000 compounds, 0.33% hits. AID 435022, 2010; in the data active means inhibition above about 35%
# aSyn UTR inh: MLPCN primary screen, SNCA 5' untranslated region | alpha-synuclein 5'UTR reporter, inhibitor activity | inhibition, % (tested at 7.5 µM) | 300,000 compounds, 0.82% hits | AID 1813, 2009; in the data active means inhibition above about 60%;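 further: H4 neuroglioblastoma cells stably carrying SNCA 5'UTR luciferase fusion; 0% = DMSO wells and 100% = positive control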
# Lipid droplet: inhibitors of hepatocyte lipid droplet formation, primary screen, imaging, high-throughput imaging, BODIPY stain; inhibition, % at 6.5 µM; 240,000 compounds, 0.4% hits; AML12 mouse hepatocytes, oleate lipid droplets;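 active means lipid droplet intensity inhibited by at least 50%, with more than 500 cells counted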
#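 Material: mouse AML12 hepatocyte cell line, fixed after treatment; Timing: compound with oleate, overnight; Technique: high-content imaging of BODIPY-stained droplets and DAPI nuclei; Probe or stimulus: oleate, 100 µM final; Dosing: compound at 6.5 µM only.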
# * hit, by the source's call; . = no result shown. Compounds with a hit are over-represented: about 1.9% of the library has one in this group of screens.
SMILES,APP transl inh,TAG inh,Jurkat NFkB inh,697 NFkB inh,aSyn UTR inh,Lipid droplet
Nn1c(=O)c2ccccc2n2c(SCc3ccc(C(F)(F)F)cc3)nnc12,5.7,12.8,-3.6,16.8,13.3,-1.0
CCOC(=O)c1ccccc1NC(=O)CSc1ccc(-c2ccccn2)nn1,.,5.1,-21.2,0.3,68.7*,22.7
Cc1cccc2c(=O)n3c(cc12)-c1[nH]c2ccccc2c1CC3,.,28.4,.,.,.,.
CCOC(=O)CSc1nc(=O)n2cccc(C)c2n1,45.2*,.,-6.6,3.2,-11.0,-19.9
CCOC(=O)C(NC(=O)c1cccc(Cl)c1)(OCc1ccccc1)C(F)(F)F (stereo unspecified),1.2,.,0.1,-21.1,-3.3,70.9*
O=C(NCc1ccccc1Cl)C1CCC(CNc2nc(=S)[nH]c3ccccc23)CC1 (stereo unspecified),-3.7,1.2,-24.1,-21.1,16.6,12.6
Cc1nn(-c2cc(N3CCCCC3)ccc2N)c(=O)c2ccccc12,-5.6,.,2.6,17.8,-5.2,5.5
N#Cc1c(NC(=O)CCCC(=O)O)sc2c1CCCCC2,46.0*,.,-5.7,-11.3,90.3*,-2.0
CC1CCN(Cc2c(C(=O)N/N=C/c3ccccc3O)nnn2-c2nonc2N)CC1,.,.,36.3,-13.1,65.5*,-51.2
COc1ccc(CNC(=O)CCc2c[nH]c3ccccc23)cc1,.,.,-12.5,-2.9,-0.9,-6.9
COc1cccc(Cn2c(NCc3cccnc3)nc3c2c(=O)n(C)c(=O)n3C)c1,32.8,14.6,12.8,-79.3,71.3*,.
COc1ccccc1N(CN1C(=O)c2ccccc2C1=O)C(=O)c1cccc(C)c1,-10.8,.,-2.1,2.7,-3.8,13.2
Cc1n[nH]c(=O)nc1NC1CCCCC1,60.2*,-2.2,3.2,18.0,11.0,.
COc1cc2c(cc1NC(=O)CN1C(=O)NC3(CCc4ccccc43)C1=O)oc1ccccc12 (stereo unspecified),-11.6,54.8*,6.3,10.4,0.3,.
CC(=O)N(c1ccc(Cl)cc1)c1cn(C(C)=O)c2ccccc12,-15.1,-6.1,-2.3,8.8,-13.6,-9.1
Cc1cc(C(=O)CSc2nnc3ccccn23)c(C)n1-c1ccccc1,19.5,.,16.5,-24.7,101.8*,-15.0
COc1ccc(-c2noc(CCC(=O)NCCc3cccc(C)c3)n2)cc1,-9.7,.,0.0,25.2,-0.2,1.7
O=c1c2c3nc4ccccc4nc3n(-c3ccc4c(c3)OCCO4)c2ncn1C1CCCC1,.,64.1*,-1.5,-21.0,.,.
CC(C)CC(=O)Nc1ccc(C(=O)NNC(=S)NC(=O)C2CCCCC2)cc1,7.3,.,17.2,12.3,66.6*,.
CC1=NN(c2ccccc2)C(=O)/C1=C\C=C\c1ccccc1,.,-15.3,0.9,-57.2,-127.4,4.4
CCCCCCCC1CC(CSc2ncn[nH]2)OC1=O (stereo unspecified),49.4*,17.8,0.4,-14.9,19.2,29.5
CCCOc1ccc2nc(NC(=O)OC)[nH]c2c1,85.9*,.,.,.,83.9*,-48.3
Cc1cccc(OCCc2nnc(N)s2)c1C,0.9,5.4,-4.6,-12.6,-29.7,.
CC1(C)COCN1S(=O)(=O)c1ccc(C(=O)Nc2nnc(-c3ccc(Cl)s3)o2)cc1,44.5,.,5.0,-13.4,92.4*,11.8
c1ccc2oc(-c3ccc(Nc4nc(N5CCCC5)nc(N5CCOCC5)n4)cc3)nc2c1,1.8,.,-46.2,-71.7,8.0,13.1
SMILES,APP transl inh,TAG inh,Jurkat NFkB inh,697 NFkB inh,aSyn UTR inh,Lipid droplet
Cc1ccc(C(=O)Nc2ccc(Cl)cn2)cc1,-172.1,.,-28.0,-178.7,-40.9,.
O=C(CSc1ccc2ccccc2c1)Nc1ncccn1,-1.9,-0.4,-6.5,-8.0,-23.4,-3.8
O=C(CCl)N(C/C=C/c1ccccc1)c1ccc2c(c1)OCCO2,-18.8,51.8*,-19.6,-25.4,-80.6,5.8
COc1ccccc1C(=O)NCC(=O)NCC1(N2CCCCC2)CCCCC1,.,2.6,-9.0,-15.2,8.9,.
COc1ccc(C(=O)Nn2c(SCC(=O)N3CCC(C)CC3)nc3ccccc3c2=O)cc1,-31.1,.,-57.5,-129.7,82.8*,.
COc1ccccc1-c1noc(CCCC(=O)NC2CCCC2)n1,.,.,10.6,5.8,-10.4,14.0
